To fix the notation:
B1: tRNA (parent)
chain: GUUCCGUUGGCGUAAUGGUAACGCGUCUCCCUCCUAAGGAGAAGACUGCGGGUUCGAGUCCCGUACGGAACG

Variants at the floor of the assay were thinned out.

The data set covers variants of B1. As to the kind of experiment: yeast fitness relative to wild type (ratio to wild type); higher = fitter; tRNA-Arg(CCU), competitive growth, 37 C, YPD. A digest of the protocol: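 For this measurement, the tRNA-Arg(CCU) gene was varied by chemical synthesis at a 3% per-site mutation rate across 69 sites, and each variant was placed at the native genomic locus in Saccharomyces cerevisiae. The pooled strains went through a 24-hour competition in YPD at 37°C in six parallel replicates, with amplicons from start and end populations read by 100-nucleotide paired-end sequencing. Darwinian fitness relative to wild type followed from the change in each genotype's frequency. Genotypes needed ≥ 100 starting reads, and estimates < 0.5 were set to 0.5.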
For G6A G18C A37C, the yeast fitness was at most 0.5.

Turning to G6A A45C C46G, the yeast fitness turned out to be 0.617.

G6A C27G A42C: the yeast fitness was at most 0.5.

In the case of G6A G10A C22G G25C, the yeast fitness was at most 0.5.

G6A G10A A45G: the yeast fitness stood at 0.647.

Regarding G6A C24G G50A, the yeast fitness was at most 0.5.

On to G6A G18C A21C C33A, for which the yeast fitness was 0.605.

As for G6A C66A A69C, the yeast fitness came out at 0.565.

In the case of G6A G10C C34U C46U, the yeast fitness is at most 0.5.

G6A G25C: the yeast fitness turned out to be 0.866.

Consider G6A G9C G44C G67A, for which the yeast fitness stood at 0.649.

Regarding G6A A45U A57C, the yeast fitness is at most 0.5.

As for G6A C60G A70C, the yeast fitness turned out to be 0.531.

With G6A C61G G67C, the yeast fitness came out at 0.546.

Consider G6A C49G C61U A69G, for which the yeast fitness is at most 0.5.

Regarding G6A C22U U35C C55A C66U, the yeast fitness is at most 0.5.

As to G6A C24U A45C C61G, the yeast fitness is at most 0.5.

Take G6A G23A A42G C46U C55G: the yeast fitness was found to be 0.522.

As to G6A C31A C55G C66A, the yeast fitness is at most 0.5.

With G6A G17A U19G, the yeast fitness was determined as 0.512.

Turning to G6A C49G, the yeast fitness came to 0.904.

Consider G6A C49A, for which the yeast fitness was found to be 0.625.

For the variant G6A G23C, the yeast fitness came out at 0.643.

As to G6A G23A, the yeast fitness was determined as 0.877.

Take G6A C11U U26A C33A A43G: the yeast fitness is at most 0.5.

For G6A G10A G18A C27G A37G G38A, the yeast fitness is at most 0.5.

Turning to G6A C11U A40G, the yeast fitness is at most 0.5.

For G6A G12C C49G, the yeast fitness is at most 0.5.

For G6A C34U U64A, the yeast fitness is at most 0.5.

Turning to G6A G9C A21C C30U A45U, the yeast fitness was at most 0.5.

G6A G18U C24A U32A G38A A43G A45U G52A: the yeast fitness amounted to 0.641.

G6A C22U C33U A36U A43C C60U C61G A70G: the yeast fitness was at most 0.5.

In the case of G6A C27A C30U G41C A43U C49A G63U, the yeast fitness was 0.54.

On to G6A G38A A40C G56A C60U C61G, for which the yeast fitness is at most 0.5.

With G6A C62U G67C, the yeast fitness was at most 0.5.

Take G6A A43G U59C: the yeast fitness came to 0.595.

Regarding G6A A45G A65U, the yeast fitness amounted to 0.771.

As for G6A C34G A37G A57G A70C, the yeast fitness was at most 0.5.

On to G6A C31G C49A G68C, for which the yeast fitness is 0.536.

For the variant G6A C31A U59C A70U, the yeast fitness was at most 0.5.

With G6A C11U C34G G58A, the yeast fitness was 0.724.

With G6A G10C A15U C61A, the yeast fitness was at most 0.5.

On to G6A C33A, for which the yeast fitness stood at 0.686.

Turning to G6A C33A A37C G58A C66U G67U, the yeast fitness was at most 0.5.

Turning to G6A C24U G48C, the yeast fitness stood at 0.618.

Take G6A G18A A36C U47G: the yeast fitness was at most 0.5.

Turning to G6A G10C U54C, the yeast fitness was at most 0.5.

For the variant G6A C22U C29G, the yeast fitness is at most 0.5.

Turning to G6A C66A, the yeast fitness was 0.879.

As for G6A C66G, the yeast fitness turned out to be 0.683.

G6A C22U C34G G56C: the yeast fitness was found to be 0.693.

For G6A A45U C49U, the yeast fitness amounted to 0.564.

As to G6A C11U U13C C27G, the yeast fitness turned out to be 0.507.

Turning to G6A C33U C49A G58C A69U, the yeast fitness was at most 0.5.

In the case of G6A C31A A69U, the yeast fitness came out at 0.506.

With G6A G9C C11G G48C U59A, the yeast fitness was at most 0.5.

In the case of G6A C22G U47A G67U A70C, the yeast fitness was at most 0.5.

Take G6A C22G U35C C55G: the yeast fitness is at most 0.5.

Take G6A G18A C30U C55G: the yeast fitness was at most 0.5.

As for G6A A43C, the yeast fitness came out at 0.779.

For the variant G6A A43U, the yeast fitness is 0.747.

In the case of G6A A40G A45U G56A, the yeast fitness is at most 0.5.

G6A A40G G41A A42G: the yeast fitness was at most 0.5.

Regarding G6A C24U G38A C61G C66U A69U, the yeast fitness was at most 0.5.

Turning to G6A C24G U35A G48C, the yeast fitness turned out to be 0.54.

With G6A C11G C24U, the yeast fitness is at most 0.5.

As to G6A C30U G63A G67A, the yeast fitness was at most 0.5.

Regarding G6A C22U C29G A42G, the yeast fitness was at most 0.5.

As to G6A C49U A65U, the yeast fitness amounted to 0.667.

In the case of G6A C49U A65C, the yeast fitness turned out to be 0.701.

In the case of G6A A37U G56A A65C, the yeast fitness turned out to be 0.56.

As to G6A C29U U47A G51A A57G, the yeast fitness is at most 0.5.

For the variant G6A G38A G56A, the yeast fitness amounted to 0.679.

For G6A C24U C61G C66U, the yeast fitness is 0.724.

Take G6A C33G C34G C61A: the yeast fitness came to 0.548.

In the case of G6A C22G C31U, the yeast fitness worked out at 0.771.

With G6A C30U G67A, the yeast fitness was found to be 0.586.

With G6A C27G A40C, the yeast fitness turned out to be 0.545.

G6A A57C G58A: the yeast fitness was at most 0.5.

For the variant G6A G17C G18C A45G, the yeast fitness is at most 0.5.

As to G6A G17A C31A C33G G38A, the yeast fitness is at most 0.5.

For the variant G6A C27A A65G A70C, the yeast fitness is at most 0.5.

Take G6A C11G C33G A70U: the yeast fitness was at most 0.5.

For the variant G6A A37U C55G C66U, the yeast fitness is at most 0.5.

Take G6A C29U C31A C34U G56A: the yeast fitness is at most 0.5.

G6A C24G: the yeast fitness amounted to 0.625.

Regarding G6A C30U C33U C46U, the yeast fitness is at most 0.5.

With G6A C33G C34G A43U C61A, the yeast fitness was at most 0.5.

For the variant G6A C30U, the yeast fitness is 0.742.

On to G6A C30A, for which the yeast fitness amounted to 0.845.

Take G6A A42C C62A: the yeast fitness came to 0.97.

Regarding G6A C22G U54G A69U, the yeast fitness was at most 0.5.

Regarding G6A G12C U16A A21C G56A, the yeast fitness came out at 0.536.

For the variant G6A C31U A43U C55A, the yeast fitness was at most 0.5.

G6A C22G A42C C62U: the yeast fitness is at most 0.5.

As for G6A C60G G67A, the yeast fitness was 0.53.

As for G6A C22A U35A C49G G63C, the yeast fitness was at most 0.5.

In the case of G6A C31G G41A, the yeast fitness is at most 0.5.

Regarding G6A C24U C29G C66U, the yeast fitness was at most 0.5.

In the case of G6A A43G A69U, the yeast fitness stood at 0.716.

With G6A C11U U13C A70G, the yeast fitness was at most 0.5.

As to G6A C11U C24U, the yeast fitness was at most 0.5.

As for G6A G25A A40C A57C C61A G67A, the yeast fitness was at most 0.5.

As to G6A A43U U53C A57C A65U, the yeast fitness was at most 0.5.

For the variant G6A C24U U47C, the yeast fitness amounted to 0.751.

As to G6A A43U C46A, the yeast fitness turned out to be 0.649.

In the case of G6A C22A C31U G68C, the yeast fitness is 0.709.

Consider G6A G17C U35A G39A C55G C60U G67C, for which the yeast fitness is at most 0.5.

For the variant G6A C30U A42C G48C, the yeast fitness was at most 0.5.

For G6A C33U C34U C62G, the yeast fitness was at most 0.5.

G6A C31U C46A A57U C60U: the yeast fitness was at most 0.5.

For G6A C27G A65C, the yeast fitness amounted to 0.562.

G6A C24A A43C G52C C66G A69G: the yeast fitness is at most 0.5.

On to G6A A65G, for which the yeast fitness was 0.88.

On to G6A A65U, for which the yeast fitness was determined as 0.925.

Take G6A C34G C61G: the yeast fitness turned out to be 0.538.

For G6A A65C A70U, the yeast fitness was 0.712.

Consider G6A C22U C33A C55U C61A, for which the yeast fitness was at most 0.5.

In the case of G6A G18C A21C C33A G52A, the yeast fitness is at most 0.5.

In the case of G6A C30A C31U A45C C55G, the yeast fitness is at most 0.5.

Regarding G6A C62U A65C, the yeast fitness was found to be 0.763.

G6A C34G C62U G68A: the yeast fitness was at most 0.5.

For the variant G6A C22U A42C, the yeast fitness amounted to 0.605.

As to G6A C34G A37G U64C, the yeast fitness was at most 0.5.

As for G6A C11A A45U U59G, the yeast fitness is at most 0.5.

As to G6A A40U A43C, the yeast fitness was 0.766.

As to G6A G17C, the yeast fitness amounted to 0.744.

Consider G6A G17A, for which the yeast fitness was determined as 0.633.

As for G6A C11A A40G G56C C61G A70U, the yeast fitness was at most 0.5.

Consider G6A C27G C46U C60A C66G G68C, for which the yeast fitness is at most 0.5.

On to G6A C24U A65U, for which the yeast fitness is at most 0.5.

With G6A G9C, the yeast fitness amounted to 0.81.

Take G6A A40C: the yeast fitness came to 0.967.

As for G6A C29U A43C C46U C49U G56C, the yeast fitness is at most 0.5.

On to G6A G25A U59C, for which the yeast fitness is at most 0.5.

For G6A C30U U35A A37G G38C U47A, the yeast fitness is at most 0.5.

On to G6A A42U G58A, for which the yeast fitness was 0.634.

In the case of G6A C11G U35A A37U, the yeast fitness is at most 0.5.

For G6A G9C C11G C34U, the yeast fitness is at most 0.5.

As to G6A C31A U47G C62A, the yeast fitness was at most 0.5.

As to G6A C22U A42C G52A G56C, the yeast fitness is at most 0.5.

Take G6A C24U A57C G68U A69C: the yeast fitness was at most 0.5.

For G6A C22U A40C A69U, the yeast fitness was determined as 0.63.

Regarding G6A C22U C61U A70G, the yeast fitness was at most 0.5.

Regarding G6A C33G C34G G41A G58C A70C, the yeast fitness turned out to be 0.519.

Turning to G6A G12C U16A, the yeast fitness was 0.799.

As to G6A C33G A43U, the yeast fitness was found to be 0.574.

As for G6A G12C U16C A21U C66U, the yeast fitness turned out to be 0.571.

For G6A C29U A43C C46U, the yeast fitness worked out at 0.623.

With G6A C22U, the yeast fitness amounted to 0.757.

Take G6A C31G C55U: the yeast fitness amounted to 0.537.

For G6A C27G A36U C46U G67A, the yeast fitness was at most 0.5.

With G6A C55A G67A, the yeast fitness was 0.534.

As for G6A C11G U35A A37U A70C, the yeast fitness was at most 0.5.

Regarding G6A C24U A42U U53G G68C, the yeast fitness is at most 0.5.

For G6A C22G G52C G58C A65U, the yeast fitness is at most 0.5.

Regarding G6A A45U, the yeast fitness worked out at 0.942.

With G6A C27U C31G A43C C49G G52C U59A, the yeast fitness is at most 0.5.

For G6A A45C A70U, the yeast fitness was at most 0.5.

Take G6A A45U G51A: the yeast fitness was at most 0.5.

G6A C46G G51A G52C C62G C66U: the yeast fitness was at most 0.5.

With G6A C27G A36C A42C A69C, the yeast fitness is at most 0.5.

For the variant G6A A57C G63A A65C A70C, the yeast fitness is at most 0.5.

Turning to G6A C11A A14C U19C G23A U32A A42C, the yeast fitness was 0.532.

Turning to G6A C11A A36C C61G C62A A69C, the yeast fitness was at most 0.5.

As for G6A G18C A37C C60A U64A, the yeast fitness was at most 0.5.

For G6A G10A C60G, the yeast fitness is at most 0.5.

Source of the values: the RNAGym collection of RNA variant scans (doi:10.1126/science.aae0568).
